{"source": "ChEMBL document CHEMBL1127561", "about": "“Novel spirosuccinimide aldose reductase inhibitors derived from isoquinoline-1,3-diones: 2-[(4-bromo-2-fluorophenyl)methyl]-6- fluorospiro[isoquinoline-4(1H),3'-pyrrolidine]-1,2',3,5'(2H)-tetrone and congeners. 1” (J Med Chem, 1994)", "key": {"[1]": {"biological_target": "Aldo-keto reductase family 1 member B1 (Bos taurus, UniProt P16116)", "assay": "In vitro inhibition of aldose reductase activity in a partially purified bovine lens preparation"}, "[2]": {"system": "Rattus norvegicus", "assay": "Percentage Inhibition of galactitol accumulation in the sciatic nerve of rats fed with the dose of 25.6 mg/kg/day", "format": "functional", "procedure,_shortened": "(§1)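 Male Sprague-Dawley rats (70-90 g), six per group, fed 20% galactose chow with compound in the diet for 4 days; glucose-fed controls. After a 3-h fast, lens or sciatic nerve galactitol was measured as nmol/mg wet weight. Percent inhibition vs galactose-fed controls, mean ± SEM; ANOVA with Dunnett's test.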"}, "[3]": {"assay": "Log P value by using Octanol / pH 7.4 buffer", "format": "physicochemical", "procedure,_shortened": "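Partition measured between octanol and pH 7.4 buffer.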"}, "[4]": {"system": "Rattus norvegicus", "assay": "Percentage Inhibition of galactitol accumulation in the lens of rats fed with the dose of 1.1 mg/kg/day", "format": "functional", "conditions": "Lens of camera-type eye", "procedure,_shortened": "as §1"}, "[5]": {"system": "Rattus norvegicus", "assay": "Percentage Inhibition of galactitol accumulation in the sciatic nerve of rats fed with the dose of 1.1 mg/kg/day (values are mean of six animals)", "format": "functional", "procedure,_shortened": "as §1"}, "[6]": {"system": "Rattus norvegicus", "assay": "Percentage Inhibition of galactitol accumulation in the sciatic nerve of rats fed with the dose of 0.5 mg/kg/day", "format": "functional", "procedure,_shortened": "as §1"}, "[7]": {"biological_target": "Aldo-keto reductase family 1 member B1 (Bos taurus) (UniProt P16116)", "assay": "Inhibition of aldose reductase activity in a partially purified bovine lens preparation at 10e-7 M", "procedure,_shortened": "(§2)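 Partially purified bovine lens aldose reductase (ammonium sulfate fractionation). NADPH oxidation read at 340 nm, 37 °C, in 30 mM sodium phosphate pH 6.2, 0.2 M LiSO4, […], 1% DMSO. Enzyme was preincubated with inhibitor for 5 min, then the reaction was started with 5 mM DL-glyceraldehyde. Duplicates; IC50 from linear regression of log concentration vs percent inhibition.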"}, "[8]": {"biological_target": "Aldo-keto reductase family 1 member B1 (Bos taurus) (UniProt P16116)", "assay": "Inhibition of aldose reductase activity in a partially purified bovine lens preparation at 4*10e-8 M", "procedure,_shortened": "as §2"}, "[9]": {"system": "Rattus norvegicus", "assay": "Percentage Inhibition of galactitol accumulation in the lens of rats fed with the dose of 1.0 mg/kg/day", "format": "functional", "conditions": "Lens of camera-type eye", "procedure,_shortened": "as §1"}, "[10]": {"system": "Rattus norvegicus", "assay": "Percentage Inhibition of galactitol accumulation in the lens of rats fed with the dose of 3.0 mg/kg/day", "format": "functional", "conditions": "Lens of camera-type eye", "procedure,_shortened": "as §1"}, "[11]": {"system": "Rattus norvegicus", "assay": "Percentage Inhibition of galactitol accumulation in the sciatic nerve of rats fed with the dose of 1.0 mg/kg/day", "format": "functional", "procedure,_shortened": "as §1"}, "[12]": {"system": "Rattus norvegicus", "assay": "Percentage Inhibition of galactitol accumulation in the sciatic nerve of rats fed with the dose of 3.0 mg/kg/day (values are mean of six animals)", "format": "functional", "procedure,_shortened": "as §1"}}, "data": [{"smiles": "COc1ccc2c(c1)C(=O)N(Cc1ccc(Br)cc1F)C(=O)C21CC(=O)NC1=O", "note": "(centres undefined)", "values": [{"measurement": "IC50", "setting": "[1]", "value": 37, "unit": "nM"}, {"measurement": "inhibition in vivo at 25.6 mg/kg/day", "setting": "[2]", "value": 88, "unit": "%"}]}, {"smiles": "O=C1CC2(C(=O)N1)C(=O)N(Cc1nc3cc(C(F)(F)F)ccc3s1)C(=O)c1ccccc12", "note": "(centres undefined)", "values": [{"measurement": "logD", "setting": "[3]", "value": 3.17}, {"measurement": "IC50", "setting": "[1]", "value": 22, "unit": "nM"}, {"measurement": "inhibition in vivo at 1.1 mg/kg/day", "setting": "[4]", "value": 22, "unit": "%"}, {"measurement": "inhibition in vivo at 1.1 mg/kg/day", "setting": "[5]", "value": 100, "unit": "%"}, {"measurement": "inhibition in vivo at 0.5 mg/kg/day", "setting": "[6]", "value": 49, "unit": "%"}]}, {"smiles": "CN1C(=O)c2ccccc2C2(CC(=O)NC2=O)C1=O", "note": "(centres undefined)", "values": [{"measurement": "logD", "setting": "[3]", "value": 0.24}, {"measurement": "inhibition", "setting": "[7]", "value": 63, "unit": "%"}, {"measurement": "inhibition", "setting": "[8]", "value": 38, "unit": "%"}, {"measurement": "inhibition in vivo at 1 mg/kg/day", "setting": "[9]", "value": 15, "unit": "%"}, {"measurement": "inhibition in vivo at 3 mg/kg/day", "setting": "[10]", "value": 43, "unit": "%"}, {"measurement": "inhibition in vivo at 1 mg/kg/day", "setting": "[11]", "value": 37, "unit": "%"}, {"measurement": "inhibition in vivo at 3 mg/kg/day", "setting": "[12]", "value": 66, "unit": "%"}]}]}
